Among the data in ChEMBL document CHEMBL2157904, “Identification of a novel Smoothened antagonist that potently suppresses Hedgehog signaling” (Bioorg Med Chem, 2012) are IC50 and inhibition values, retold here.

The IC50 is the concentration that gives 50% inhibition.

Test [1] in a line: Antiproliferative activity against Shh-stimulated C57BL/6 mouse granule cell precursor after 48 hrs by [3H]thymidine incorporation assay. It counts as functional. In short, it runs like this: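 Primary cerebellar granule cell precursors taken from 7-day postnatal C57BL/6 mice. Treated 48 h with Shh plus compound at increasing concentrations, then [3H]-thymidine added for 16 h and incorporation measured. Curve-fit IC50, mean ± SEM, n = 3.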

The next test has as its system U2OS. Nature of the test: Antagonist activity at chimeric Smo 633 mutant expressed in U2OS cells coexpressing beta arrestin2-GFP assessed as inhibition of intracellular beta arrestin2-GFP aggregate formation at 5 uM after 6 hrs by confocal microscopy. It counts as functional, cell-based. The settings on record: Homo sapiens. In short, it runs like this:
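Cells exposed to compound at 5 µM for 6 hours. Confocal imaging scored loss of intracellular βarr2-GFP vesicular aggregates.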

Test [2] deals with Vasopressin V2 receptor (Homo sapiens) (UniProt P30518). Nature of the test: Antagonist activity at V2R expressed in U2OS cells coexpressing beta arrestin2-GFP assessed as inhibition of D-arginine vasopressin-induced intracellular beta arrestin2-GFP aggregate formation at 5 uM preincubated for 1 hr before agonist treatment measured after 6 hrs of agonist treatment by confocal microscopy. It counts as functional, cell-based.
Sequence of Vasopressin V2 receptor (Homo sapiens) (P30518 whole entry): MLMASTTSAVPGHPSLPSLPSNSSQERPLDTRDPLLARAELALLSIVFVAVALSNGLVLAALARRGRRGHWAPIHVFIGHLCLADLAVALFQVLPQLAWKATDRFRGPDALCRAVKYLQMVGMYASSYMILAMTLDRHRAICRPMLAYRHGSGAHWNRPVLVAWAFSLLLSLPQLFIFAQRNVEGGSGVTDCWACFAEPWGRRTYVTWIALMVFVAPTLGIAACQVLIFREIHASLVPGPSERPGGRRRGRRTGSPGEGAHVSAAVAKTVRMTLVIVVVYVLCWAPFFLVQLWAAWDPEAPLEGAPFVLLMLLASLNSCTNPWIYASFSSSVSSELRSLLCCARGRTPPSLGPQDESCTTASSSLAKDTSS

The next test addresses Protein smoothened (Mus musculus, UniProt P56726). Nature of the test: Antagonist activity at Smo in mouse Shh-Light 2 cells assessed as inhibition of Shh-induced Gli1-reporter activity after 2 days by dual-luciferase reporter gene method. It counts as functional, cell-based, Shh Light II. In outline:
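Shh-LIGHT2 cells (clonal NIH3T3 line with stably integrated Gli-dependent firefly luciferase and constitutive Renilla luciferase) stimulated with purified Sonic Hedgehog at 50 ng/mL, with compound at increasing concentrations. Dual-luciferase read-out. Mean ± SEM.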
(Reporter assays use an easily measured gene product as a stand-in for the process of interest.)

Another test has as its system Mus musculus. Nature of the test: Inhibition of hair regrowth in eight week old C57BL/6 mouse at 0.5 mM topically administered daily on shaved and Nair depilated surface for 2 weeks. Type of test: functional, organism-based. In outline: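 Female C57BL/6 mice aged eight weeks, in telogen, with dorsal skin shaved and then depilated with Nair for 2 min and rinsed. Compound at 0.5 mM in 95% acetone/5% DMSO, 30 µl applied topically to the depilated area daily for two weeks. Vehicle-treated controls. Brief 3% isoflurane anaesthesia during procedures.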

Activity calls are given as the source filed them. No cut-off for these calls is given here.

Sequence of Protein smoothened (P56726 whole entry): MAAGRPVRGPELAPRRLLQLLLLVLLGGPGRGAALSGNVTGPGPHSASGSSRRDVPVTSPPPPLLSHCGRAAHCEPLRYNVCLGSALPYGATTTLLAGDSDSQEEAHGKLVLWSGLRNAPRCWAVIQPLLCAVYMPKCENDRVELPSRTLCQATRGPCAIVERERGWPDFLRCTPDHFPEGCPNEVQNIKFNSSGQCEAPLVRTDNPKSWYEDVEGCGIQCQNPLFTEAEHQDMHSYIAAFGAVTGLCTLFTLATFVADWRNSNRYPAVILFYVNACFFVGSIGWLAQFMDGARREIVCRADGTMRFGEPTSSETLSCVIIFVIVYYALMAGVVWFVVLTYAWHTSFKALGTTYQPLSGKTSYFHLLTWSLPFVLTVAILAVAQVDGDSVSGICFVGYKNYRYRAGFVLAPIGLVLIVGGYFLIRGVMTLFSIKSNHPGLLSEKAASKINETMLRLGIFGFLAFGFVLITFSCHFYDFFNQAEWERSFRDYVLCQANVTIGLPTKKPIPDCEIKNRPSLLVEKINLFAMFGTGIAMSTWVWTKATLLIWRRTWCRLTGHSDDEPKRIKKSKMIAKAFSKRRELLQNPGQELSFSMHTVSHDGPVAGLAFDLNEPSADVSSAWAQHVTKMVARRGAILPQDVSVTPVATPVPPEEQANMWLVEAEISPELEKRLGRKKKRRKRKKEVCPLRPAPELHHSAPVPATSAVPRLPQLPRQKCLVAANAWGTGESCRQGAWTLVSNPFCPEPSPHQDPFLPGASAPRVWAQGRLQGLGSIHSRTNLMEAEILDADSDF

For `CC1=C2C[C@H]3[C@@H](CC=C4C[C@@H](O)CC[C@@]43C)[C@@H]2CC[C@]12O[C@@H]1C[C@H](C)CN[C@H]1[C@H]2C` [CYCLOPAMINE], in test [1], the midpoint of inhibition, the IC50, lay at 414 nM. Further, the inhibition result with U2OS was “Active”. Moreover, the inhibition entry in test [2] is “inactive”.

For the molecule `CCN(C)Cc1ccc(N2CCC(NC(=O)c3cccc(-c4cccnc4)c3)CC2)nc1`, the inhibition result with U2OS was “Active”.

`O=C(NC1CCN(Cc2ccc(N3CCC(NC(=O)c4cccc(-c5cccnc5)c4)CC3)nc2)CC1)c1cccc(-c2cccnc2)c1`: the IC50 came out at 16.6 nM in test [1] and 2.6 nM at Protein smoothened. Also, the inhibition result in test [2] was “inactive”. For the same molecule, in the test with Mus musculus, the inhibition result was “Active”.

For `CS(=O)(=O)c1ccc(C(=O)Nc2ccc(Cl)c(-c3ccccn3)c2)c(Cl)c1` [VISMODEGIB], the IC50 in test [1] is 16.4 nM.
